# Assay results taken from ChEMBL document CHEMBL1131326, “Design, synthesis, and antiviral evaluations of 1-(substituted benzyl)-2-substituted-5,6-dichlorobenzimidazoles as nonnucleoside analogues of 2,5,6-trichloro-1-(beta-D-ribofuranosyl)benzimidazole” (J Med Chem, 1998).
# System: Human betaherpesvirus 5
# Assay: Antiviral activity against human cytomegalovirus (HCMV) by plaque reduction assay
# Type: functional, organism-based
# Settings: not given
# Outline: (§1)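 HFF monolayers infected with about 100 pfu/cm² of HCMV Towne (isolate Po); after adsorption, compound in growth medium added to duplicate wells at four to eight concentrations.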
row,Compound,IC50 [µM]
1,O=[N+]([O-])c1cccc(Cn2c(Br)nc3cc(Cl)c(Cl)cc32)c1,> 100
2,FC(F)(F)c1ccc(Cn2c(Br)nc3cc(Cl)c(Cl)cc32)cc1,> 100
3,CC(C)(C)c1ccc(Cn2c(Cl)nc3cc(Cl)c(Cl)cc32)cc1,> 100
4,Clc1cc2nc(Br)n(Cc3ccccc3)c2cc1Cl,> 100
5,O=[N+]([O-])c1ccc(Cn2c(Cl)nc3cc(Cl)c(Cl)cc32)cc1,> 100
6,FC(F)(F)c1cc(Cn2c(Cl)nc3cc(Cl)c(Cl)cc32)cc(C(F)(F)F)c1,> 100
7,FC(F)(F)c1cc(Cn2c(Br)nc3cc(Cl)c(Cl)cc32)cc(C(F)(F)F)c1,> 100
8,Cc1cccc(Cn2c(Cl)nc3cc(Cl)c(Cl)cc32)c1,> 100
9,Cc1cccc(Cn2c(Br)nc3cc(Cl)c(Cl)cc32)c1,> 100

# System: KB
# Assay: Inhibition of KB cell growth determined by quadruplicate assays
# Type: functional, cell-based
# Settings: Homo sapiens
# Outline: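 KB cells seeded at 3000-5000/well, overnight at 37 °C, then compound in quadruplicate at six to eight concentrations for 48 h (about two doublings) in CO₂. Cells fixed in 95% ethanol, stained with 0.1% crystal violet, dye eluted with acidified ethanol and read at 570 nm; IC50 by regression vs log concentration.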
row,Compound,IC50 [µM]
1,Clc1cc2nc(NC3CC3)n(Cc3ccccc3)c2cc1Cl,60
2,O=[N+]([O-])c1cccc(Cn2c(Br)nc3cc(Cl)c(Cl)cc32)c1,150
3,FC(F)(F)c1ccc(Cn2c(Br)nc3cc(Cl)c(Cl)cc32)cc1,> 100
4,CC(C)(C)c1ccc(Cn2c(Cl)nc3cc(Cl)c(Cl)cc32)cc1,> 100
5,Clc1cc2nc(Br)n(Cc3ccccc3)c2cc1Cl,> 100
6,O=[N+]([O-])c1ccc(Cn2c(Cl)nc3cc(Cl)c(Cl)cc32)cc1,183
7,FC(F)(F)c1cc(Cn2c(Cl)nc3cc(Cl)c(Cl)cc32)cc(C(F)(F)F)c1,> 100
8,FC(F)(F)c1cc(Cn2c(Br)nc3cc(Cl)c(Cl)cc32)cc(C(F)(F)F)c1,70
9,Cc1cccc(Cn2c(Cl)nc3cc(Cl)c(Cl)cc32)c1,> 100

# System: Human immunodeficiency virus 1
# Assay: Activity against HIV-1 by syncytial plaque assay performed in duplicate using CEM-SS cells
# Type: functional, organism-based
# Settings: Human immunodeficiency virus 1, CEM-SS
# Outline: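 Syncytial plaque assay: poly-L-lysine-adherent CEM-SS cells infected with HIV-1 strain IIIB with or without compound at selected concentrations; syncytial plaques counted at 30-fold magnification 7 days postinfection; duplicate. IC50 from linear regression of percent inhibition against log concentration.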
row,Compound,IC50 [µM]
1,O=[N+]([O-])c1cccc(Cn2c(Br)nc3cc(Cl)c(Cl)cc32)c1,5.3
2,FC(F)(F)c1ccc(Cn2c(Br)nc3cc(Cl)c(Cl)cc32)cc1,> 100
3,CC(C)(C)c1ccc(Cn2c(Cl)nc3cc(Cl)c(Cl)cc32)cc1,> 100
4,Clc1cc2nc(Br)n(Cc3ccccc3)c2cc1Cl,27
5,O=[N+]([O-])c1ccc(Cn2c(Cl)nc3cc(Cl)c(Cl)cc32)cc1,7.8
6,FC(F)(F)c1cc(Cn2c(Cl)nc3cc(Cl)c(Cl)cc32)cc(C(F)(F)F)c1,> 100
7,FC(F)(F)c1cc(Cn2c(Br)nc3cc(Cl)c(Cl)cc32)cc(C(F)(F)F)c1,5.9
8,Cc1cccc(Cn2c(Cl)nc3cc(Cl)c(Cl)cc32)c1,14
9,Cc1cccc(Cn2c(Br)nc3cc(Cl)c(Cl)cc32)c1,3.5

# System: Human immunodeficiency virus 1
# Assay: (§2) Compound was tested for antiviral activity against matched pairs of HIV-1 sensitive to AZT
# Type: functional, organism-based
# Settings: not given
# Outline: (§3)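 Matched clinical pairs of AZT-sensitive and AZT-resistant HIV-1 (C-691/G762 or H-112/G910, depending on compound series) were tested by syncytial plaque assay in duplicate sets on poly-L-lysine-adherent CEM-SS cells. Syncytial plaques were counted at 30-fold magnification 7 days postinfection. IC50 came from regression of percent inhibition versus log concentration, averaged over duplicate experiments.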
row,Compound,IC50 [µM]
1,O=[N+]([O-])c1cccc(Cn2c(Br)nc3cc(Cl)c(Cl)cc32)c1,8.7

# System: HFF
# Assay: Visual cytotoxicity scored on HFF cells at a time of HCMV plaque enumeration
# Type: functional, cell-based
# Settings: Homo sapiens
# Outline: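 Cytotoxicity in stationary HFF cells scored by microscopic inspection of cells not affected by virus, at time of HCMV plaque enumeration, in the plaque-assay plates.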
row,Compound,IC50 [µM]
1,Clc1cc2nc(NC3CC3)n(Cc3ccccc3)c2cc1Cl,33
2,O=[N+]([O-])c1cccc(Cn2c(Br)nc3cc(Cl)c(Cl)cc32)c1,> 100
3,FC(F)(F)c1ccc(Cn2c(Br)nc3cc(Cl)c(Cl)cc32)cc1,> 100
4,CC(C)(C)c1ccc(Cn2c(Cl)nc3cc(Cl)c(Cl)cc32)cc1,> 100
5,Clc1cc2nc(Br)n(Cc3ccccc3)c2cc1Cl,> 100
6,O=[N+]([O-])c1ccc(Cn2c(Cl)nc3cc(Cl)c(Cl)cc32)cc1,> 100
7,FC(F)(F)c1cc(Cn2c(Cl)nc3cc(Cl)c(Cl)cc32)cc(C(F)(F)F)c1,> 100
8,FC(F)(F)c1cc(Cn2c(Br)nc3cc(Cl)c(Cl)cc32)cc(C(F)(F)F)c1,> 100
9,Cc1cccc(Cn2c(Cl)nc3cc(Cl)c(Cl)cc32)c1,> 100
10,Cc1cccc(Cn2c(Br)nc3cc(Cl)c(Cl)cc32)c1,> 100

# System: Human immunodeficiency virus 1
# Assay: Compound was tested for antiviral activity against HIV-1 resistant to AZT
# Type: functional, organism-based
# Settings: not given
# Outline: as §3
row,Compound,IC50 [µM]
1,Cc1cccc(Cn2c(Br)nc3cc(Cl)c(Cl)cc32)c1,9

# System: Human immunodeficiency virus 1
# Assay: (§4) Compound was tested for antiviral activity against HIV-1 resistant to TIBO A-17
# Type: functional, organism-based
# Settings: not given
# Outline: (§5)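 Syncytial plaque assay in duplicate sets on CEM-SS cells made adherent with poly-L-lysine. Virus was the A17 HIV-1 variant, resistant to nonnucleoside RT inhibitors including TIBO, or HIV-2, both from the AIDS Research and Reference Program. Infection was in the presence or absence of compound; syncytial plaques were counted at 30-fold magnification 7 days postinfection. IC50 came from linear regression of percent inhibition against log concentration.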
row,Compound,IC50 [µM]
1,O=[N+]([O-])c1cccc(Cn2c(Br)nc3cc(Cl)c(Cl)cc32)c1,1
2,Cc1cccc(Cn2c(Br)nc3cc(Cl)c(Cl)cc32)c1,17

# System: Human immunodeficiency virus 2
# Assay: Compound was tested for antiviral activity against HIV-2
# Type: functional, organism-based
# Settings: not given
row,Compound,IC50 [µM]
1,O=[N+]([O-])c1cccc(Cn2c(Br)nc3cc(Cl)c(Cl)cc32)c1,28
2,Cc1cccc(Cn2c(Cl)nc3cc(Cl)c(Cl)cc32)c1,> 30
3,Cc1cccc(Cn2c(Br)nc3cc(Cl)c(Cl)cc32)c1,143

# System: not listed separately
# Assay: (§6) Compound was tested for antiviral activity against matched pairs of HIV-1 resistant to AZT
# Type: functional, Human immunodeficiency virus 1
# Settings: not given
# Outline: as §3
row,Compound,IC50 [µM]
1,Cc1cccc(Cn2c(Cl)nc3cc(Cl)c(Cl)cc32)c1,13

# System: Human alphaherpesvirus 1
# Assay: Antiviral activity against herpes simplex virus type-1 (HSV-1)
# Type: functional, organism-based
# Settings: not given
# Outline: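 BSC-1 cells (10 000/well, MEM(E) + 10% calf serum) incubated overnight, then given drug in quadruplicate plus HSV-1 KOS at 100 pfu/well; 3 days at 37 °C. ELISA with HRP-conjugated rabbit anti-HSV-1 antibody, TMB substrate, stopped with H₂SO₄, absorbance at 450 and 570 nm; IC50 by regression of % absorbance reduction vs log concentration.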
row,Compound,IC50 [µM]
1,Clc1cc2nc(NC3CC3)n(Cc3ccccc3)c2cc1Cl,> 100
2,FC(F)(F)c1ccc(Cn2c(Br)nc3cc(Cl)c(Cl)cc32)cc1,> 100
3,CC(C)(C)c1ccc(Cn2c(Cl)nc3cc(Cl)c(Cl)cc32)cc1,> 100
4,Clc1cc2nc(Br)n(Cc3ccccc3)c2cc1Cl,> 100
5,O=[N+]([O-])c1ccc(Cn2c(Cl)nc3cc(Cl)c(Cl)cc32)cc1,> 100
6,FC(F)(F)c1cc(Cn2c(Cl)nc3cc(Cl)c(Cl)cc32)cc(C(F)(F)F)c1,> 100
7,FC(F)(F)c1cc(Cn2c(Br)nc3cc(Cl)c(Cl)cc32)cc(C(F)(F)F)c1,65
8,Cc1cccc(Cn2c(Cl)nc3cc(Cl)c(Cl)cc32)c1,> 100

# System: CEM-SS
# Assay: Compound was tested for activity against HIV-1 by syncytial plaque assay performed in duplicate using CEM-SS cells
# Type: functional, cell-based
# Settings: Homo sapiens
# Outline: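 CEM-SS cells made adherent with poly-L-lysine, infected with HIV-1 strain IIIB with or without selected compound concentrations; duplicate sets. Syncytial plaques counted at 30-fold magnification 7 days post-infection. Percent inhibition regressed linearly against log concentration to give IC50; zidovudine positive control in all assays. Values averaged over duplicate or triplicate experiments.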
row,Compound,IC50 [µM]
1,Cc1cn([C@H]2C[C@H](N=[N+]=[N-])[C@@H](CO)O2)c(=O)[nH]c1=O [ZIDOVUDINE],0.0026

# System: Human betaherpesvirus 5
# Assay: Compound was tested for antiviral activity against human cytomegalovirus (HCMV) by plaque reduction assay
# Type: functional, organism-based
# Settings: not given
# Outline: as §1
row,Compound,IC50 [µM]
1,Clc1cc2nc(NC3CC3)n(Cc3ccccc3)c2cc1Cl,18

# System: Human immunodeficiency virus 1
# Assay: as §6
# Type: functional, organism-based
# Settings: not given
# Outline: as §3
row,Compound,IC50 [µM]
1,O=[N+]([O-])c1cccc(Cn2c(Br)nc3cc(Cl)c(Cl)cc32)c1,11

# System: not listed separately
# Assay: as §2
# Type: functional, Human immunodeficiency virus 1
# Settings: not given
row,Compound,IC50 [µM]
1,Cc1cccc(Cn2c(Cl)nc3cc(Cl)c(Cl)cc32)c1,37

# System: not listed separately
# Assay: as §4
# Type: functional, Human immunodeficiency virus 1
# Settings: not given
# Outline: as §5
row,Compound,IC50 [µM]
1,Cc1cccc(Cn2c(Cl)nc3cc(Cl)c(Cl)cc32)c1,16

# System: CEM-SS
# Assay: Cytotoxicity against CEM-SS cells in terms of incorporation of [3H]dThd
# Type: functional, cell-based
# Settings: Homo sapiens
# Outline: (§7)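 DNA synthesis in CEM-SS cells measured as uptake of [³H]dThd into total acid-precipitable material; results averaged from duplicate experiments.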
row,Compound,IC50 [µM]
1,O=[N+]([O-])c1cccc(Cn2c(Br)nc3cc(Cl)c(Cl)cc32)c1,> 100
2,FC(F)(F)c1ccc(Cn2c(Br)nc3cc(Cl)c(Cl)cc32)cc1,> 100
3,CC(C)(C)c1ccc(Cn2c(Cl)nc3cc(Cl)c(Cl)cc32)cc1,> 100
4,Clc1cc2nc(Br)n(Cc3ccccc3)c2cc1Cl,> 100
5,O=[N+]([O-])c1ccc(Cn2c(Cl)nc3cc(Cl)c(Cl)cc32)cc1,51
6,FC(F)(F)c1cc(Cn2c(Cl)nc3cc(Cl)c(Cl)cc32)cc(C(F)(F)F)c1,> 100
7,FC(F)(F)c1cc(Cn2c(Br)nc3cc(Cl)c(Cl)cc32)cc(C(F)(F)F)c1,> 100
8,Cc1cccc(Cn2c(Cl)nc3cc(Cl)c(Cl)cc32)c1,> 100
9,Cc1cccc(Cn2c(Br)nc3cc(Cl)c(Cl)cc32)c1,> 100

# System: Human immunodeficiency virus 1
# Assay: Compound was tested for antiviral activity against HIV-1 sensitive to AZT
# Type: functional, organism-based
# Settings: not given
# Outline: as §3
row,Compound,IC50 [µM]
1,Cc1cccc(Cn2c(Br)nc3cc(Cl)c(Cl)cc32)c1,8.7

# System: CEM-SS
# Assay: Compounds were tested for cytotoxicity against CEM-SS cells in terms of incorporation of [3H]dThd
# Type: functional, cell-based
# Settings: Homo sapiens
# Outline: as §7
row,Compound,IC50 [µM]
1,Cc1cn([C@H]2C[C@H](N=[N+]=[N-])[C@@H](CO)O2)c(=O)[nH]c1=O [ZIDOVUDINE],1.9
